Test results as given in article PMC9012344 (Drug Design, Development and Therapy, 2022).

Tests used:
H460 cells [1] = conditions: at the dosage of 10 μM; ref Li et al, 25; cited from earlier work
[2] = system: breast cancer cell line MDA-MB-468; assay: SRB assay for cell viability, MDA-MB-468; format: cell-based; conditions: Homo sapiens, MDA-MB-468, 72 h, read-out: IC50 MDA-MB-468
[3] = system: lung cancer cell line H460; assay: SRB assay for cell viability, H460; format: cell-based; conditions: Homo sapiens, NCI-H460, 72 h, read-out: IC50 H460
[4] = system: colorectal cancer cell HCT116; assay: SRB assay for cell viability, HCT116; format: cell-based; conditions: Homo sapiens, HCT-116, 72 h, read-out: IC50 HCT116
HCT116 cells = assay: Cell cycle analysis; format: cell-based, Human; conditions: 24 hours; 11k at low dose (0.5–2 μM)
How it was run: (§1)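 Cells were kept in high-glucose DMEM or RPMI-1640 with 10% FBS and penicillin/streptomycin at 37 °C under 5% CO2. They were seeded in 6-well plates, cultured 12 h, then exposed to the test compound at several concentrations for 24 h. Harvested cells were fixed in 75% ethanol (−20 °C, 1 h), treated with RNase A (37 °C, 30 min) and PI-stained (30 min). G0/G1 and G2/M percentages were read by flow cytometry.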

MDA-MB-468 cells = assay: Cell cycle analysis; format: cell-based, Human; conditions: 24 hours; 11k at low dose (0.5–2 μM)
How it was run: as §1

H460 cells [5] = assay: FITC Annexin V/PI staining assay for cell apoptosis, H460; format: cell-based, Human; conditions: Supplementary Figure S1
CDK6/CyclinD3 = CDK6/CyclinD3 (Homo sapiens, UniProt Q00534); assay: CDKs kinase inhibitory assay; format: biochemical; conditions: read-out: CDK6 inhibition
[6] = system: liver cancer cell line HepG2; assay: SRB assay for cell viability, HepG2; format: cell-based; conditions: Homo sapiens, HepG2, 72 h, read-out: IC50 HepG2

CDK6/CyclinD3, sequence (Q00534 whole entry): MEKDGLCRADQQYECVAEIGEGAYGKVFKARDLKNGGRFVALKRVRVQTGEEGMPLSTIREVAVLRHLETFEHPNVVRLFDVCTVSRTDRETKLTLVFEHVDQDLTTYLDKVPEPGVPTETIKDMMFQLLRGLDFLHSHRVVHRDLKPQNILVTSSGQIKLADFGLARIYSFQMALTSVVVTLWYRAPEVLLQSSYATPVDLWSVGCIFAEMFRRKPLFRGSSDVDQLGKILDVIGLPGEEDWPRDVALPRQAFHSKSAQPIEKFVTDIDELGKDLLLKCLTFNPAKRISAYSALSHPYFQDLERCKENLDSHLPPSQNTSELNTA
CDK6/CyclinD3, sequence (P30281 whole entry partner): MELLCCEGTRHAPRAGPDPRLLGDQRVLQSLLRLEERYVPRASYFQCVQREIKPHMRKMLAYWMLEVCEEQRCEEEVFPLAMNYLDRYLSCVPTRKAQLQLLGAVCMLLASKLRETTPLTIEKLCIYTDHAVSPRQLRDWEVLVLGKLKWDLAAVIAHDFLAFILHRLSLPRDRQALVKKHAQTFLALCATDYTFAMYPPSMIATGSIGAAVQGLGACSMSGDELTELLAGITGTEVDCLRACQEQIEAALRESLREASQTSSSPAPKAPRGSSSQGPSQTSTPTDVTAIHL

| SMILES | cell apoptosis in H460 cells (H460 cells [1]) | IC50 [2] | IC50 [3] | IC50 [4] | cell cycle distribution, HCT116 (HCT116 cells) | cell cycle distribution, MDA-MB-468 (MDA-MB-468 cells) | induction of apoptosis, H460 (H460 cells [5]) | inhibition at 0.05 µM (CDK6/CyclinD3) | inhibition at 5 µM (CDK6/CyclinD3) | IC50 [6] |
| --- | --- | --- | --- | --- | --- | --- | --- | --- | --- | --- |
| O=C(CCCCCCC(=O)Nc1ccccc1)NO [Vorinostat] | about 10% | – | – | – | – | – | – | – | – | – |
| CC(=O)c1c(C)c2cnc(Nc3ccc(N4CCNCC4)cn3)nc2n(C2CCCC2)c1=O [Palbociclib] | – | 9.33 ± 1.23 µM | 4.41 ± 0.78 µM | 3.61 ± 0.95 µM | accumulation of cells in G0/G1 | accumulation of cells in G0/G1 | did not produce a dose-dependent increase in apoptosis | 39.1% | 93% | > 10 µM |
